Experimental data taken from ChEMBL document CHEMBL1275351, “Novel spirotetracyclic zwitterionic dual H(1)/5-HT(2A) receptor antagonists for the treatment of sleep disorders” (J Med Chem, 2010).

Biological target: Histamine H1 receptor (Homo sapiens, UniProt P35367)
Assay: Antagonist activity against human histamine H1 receptor expressed in CHO cells by FLIPR assay
Type: functional, cell-based
Settings: not given

Chain of Histamine H1 receptor (Homo sapiens, UniProt P35367) (P35367 whole entry): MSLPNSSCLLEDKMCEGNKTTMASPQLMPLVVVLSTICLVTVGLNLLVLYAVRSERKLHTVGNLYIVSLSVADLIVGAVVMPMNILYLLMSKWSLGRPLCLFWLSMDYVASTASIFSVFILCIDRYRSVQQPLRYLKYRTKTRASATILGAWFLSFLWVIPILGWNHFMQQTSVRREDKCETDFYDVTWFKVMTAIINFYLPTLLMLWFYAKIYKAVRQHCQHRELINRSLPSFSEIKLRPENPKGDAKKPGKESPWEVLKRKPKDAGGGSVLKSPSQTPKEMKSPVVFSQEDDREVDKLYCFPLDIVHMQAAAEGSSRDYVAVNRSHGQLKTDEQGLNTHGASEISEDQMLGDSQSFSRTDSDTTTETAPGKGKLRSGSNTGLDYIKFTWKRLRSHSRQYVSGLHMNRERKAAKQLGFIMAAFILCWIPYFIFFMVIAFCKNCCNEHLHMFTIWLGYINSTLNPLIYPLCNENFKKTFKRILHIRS

SMILES	Ki [nM]
O=C(O)CCNC1CC[C@@]2(Cc3ccccc3Cc3ccccc32)C1 (stereo not given in full)	25.1
O=C(O)C1=CCCN(C2CC[C@]3(Cc4ccccc4Cc4ccccc43)C2)C1 (single isomer, unassigned; stereoisomer 1)	25.1
O=C(O)C1=CCCN(C2CC[C@]3(Cc4ccccc4Cc4ccccc43)C2)C1 (stereo in doubt; 48)	20

Next, values leading:

Ki [nM]	SMILES
100	O=C(O)C1CN(C2CC[C@]3(Cc4ccccc4Cc4ccccc43)C2)CCN1 (stereo not given in full)
10	O=C(O)CCNC1CC[C@]2(Cc3ccccc3Cc3ccccc32)C1 (stereo not given in full)
15.8	O=C(O)C1CCN(C2CC[C@]3(Cc4ccccc4Cc4ccccc43)C2)C1 (stereo not given in full)
12.6	CC1(C(=O)O)CCN(C2CC[C@]3(Cc4ccccc4Cc4ccccc43)C2)C1 (stereo not given in full)

Biological target: 5-hydroxytryptamine receptor 2A (Homo sapiens, UniProt P28223)
Sequence (P28223 whole entry): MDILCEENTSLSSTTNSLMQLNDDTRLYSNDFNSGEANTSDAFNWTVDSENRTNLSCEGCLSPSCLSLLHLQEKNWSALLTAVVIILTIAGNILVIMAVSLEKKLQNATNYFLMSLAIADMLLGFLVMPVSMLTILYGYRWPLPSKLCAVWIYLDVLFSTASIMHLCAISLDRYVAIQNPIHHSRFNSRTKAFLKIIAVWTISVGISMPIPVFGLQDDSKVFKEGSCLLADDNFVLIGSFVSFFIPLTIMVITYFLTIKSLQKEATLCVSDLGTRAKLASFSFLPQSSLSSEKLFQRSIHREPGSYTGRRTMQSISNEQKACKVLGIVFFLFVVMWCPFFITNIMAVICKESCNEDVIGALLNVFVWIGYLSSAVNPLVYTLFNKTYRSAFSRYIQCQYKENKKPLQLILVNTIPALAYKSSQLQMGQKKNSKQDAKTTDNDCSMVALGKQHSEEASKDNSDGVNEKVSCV
Assay: Antagonist activity at human 5HT2A receptor expressed in HEK cells assessed as inhibition of intracellular calcium accumulation by aequorin assay
Type: functional, cell-based, HEK293
Settings: not given

SMILES	Ki [nM]
O=C(O)CCNC1CC[C@@]2(Cc3ccccc3Cc3ccccc32)C1 (stereo not given in full)	2000
O=C(O)C1=CCCN(C2CC[C@]3(Cc4ccccc4Cc4ccccc43)C2)C1 (single isomer, unassigned; stereoisomer 1)	126
O=C(O)C1=CCCN(C2CC[C@]3(Cc4ccccc4Cc4ccccc43)C2)C1 (stereo in doubt; 48)	> 2000

Second part, the compound after the results:

Ki [nM]	SMILES
316	O=C(O)C1CN(C2CC[C@]3(Cc4ccccc4Cc4ccccc43)C2)CCN1 (stereo not given in full)
158	O=C(O)CCNC1CC[C@]2(Cc3ccccc3Cc3ccccc32)C1 (stereo not given in full)
20	O=C(O)C1CCN(C2CC[C@]3(Cc4ccccc4Cc4ccccc43)C2)C1 (stereo not given in full)
12.6	CC1(C(=O)O)CCN(C2CC[C@]3(Cc4ccccc4Cc4ccccc43)C2)C1 (stereo not given in full)

Biological target: 5-hydroxytryptamine receptor 2B (Homo sapiens, UniProt P41595)
Sequence (P41595 whole entry): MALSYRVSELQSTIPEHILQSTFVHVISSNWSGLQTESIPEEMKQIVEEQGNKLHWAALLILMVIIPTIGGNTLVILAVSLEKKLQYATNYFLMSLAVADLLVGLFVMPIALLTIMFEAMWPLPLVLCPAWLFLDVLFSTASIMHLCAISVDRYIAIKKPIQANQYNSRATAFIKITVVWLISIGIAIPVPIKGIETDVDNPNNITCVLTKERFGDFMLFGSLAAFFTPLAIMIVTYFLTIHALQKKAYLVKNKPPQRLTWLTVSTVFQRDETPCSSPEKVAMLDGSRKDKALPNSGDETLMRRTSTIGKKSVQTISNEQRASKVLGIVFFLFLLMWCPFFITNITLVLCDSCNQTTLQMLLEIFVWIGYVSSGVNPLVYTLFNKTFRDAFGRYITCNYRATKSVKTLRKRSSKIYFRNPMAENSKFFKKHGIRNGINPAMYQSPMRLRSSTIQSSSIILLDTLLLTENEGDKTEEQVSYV
Assay: Antagonist activity at human 5HT2B receptor expressed in human SH-SY5Y cells by FLIPR assay
Settings: not given

SMILES	Ki [nM]
O=C(O)CCNC1CC[C@@]2(Cc3ccccc3Cc3ccccc32)C1 (stereo not given in full)	> 2000
O=C(O)C1=CCCN(C2CC[C@]3(Cc4ccccc4Cc4ccccc43)C2)C1 (stereo in doubt; 48)	> 2000

Now from value to compound:

Ki [nM]	SMILES
1260	O=C(O)C1CN(C2CC[C@]3(Cc4ccccc4Cc4ccccc43)C2)CCN1 (stereo not given in full)
> 2000	O=C(O)CCNC1CC[C@]2(Cc3ccccc3Cc3ccccc32)C1 (stereo not given in full)
100	O=C(O)C1CCN(C2CC[C@]3(Cc4ccccc4Cc4ccccc43)C2)C1 (stereo not given in full)
10	CC1(C(=O)O)CCN(C2CC[C@]3(Cc4ccccc4Cc4ccccc43)C2)C1 (stereo not given in full)
31.6	CN1CCC(=C2c3ccccc3CC(=O)c3sccc32)CC1 [KETOTIFEN]

Biological target: T1, 5-hydroxytryptamine receptor 2C (Homo sapiens, UniProt P28335)
T1 sequence (P28335 whole entry): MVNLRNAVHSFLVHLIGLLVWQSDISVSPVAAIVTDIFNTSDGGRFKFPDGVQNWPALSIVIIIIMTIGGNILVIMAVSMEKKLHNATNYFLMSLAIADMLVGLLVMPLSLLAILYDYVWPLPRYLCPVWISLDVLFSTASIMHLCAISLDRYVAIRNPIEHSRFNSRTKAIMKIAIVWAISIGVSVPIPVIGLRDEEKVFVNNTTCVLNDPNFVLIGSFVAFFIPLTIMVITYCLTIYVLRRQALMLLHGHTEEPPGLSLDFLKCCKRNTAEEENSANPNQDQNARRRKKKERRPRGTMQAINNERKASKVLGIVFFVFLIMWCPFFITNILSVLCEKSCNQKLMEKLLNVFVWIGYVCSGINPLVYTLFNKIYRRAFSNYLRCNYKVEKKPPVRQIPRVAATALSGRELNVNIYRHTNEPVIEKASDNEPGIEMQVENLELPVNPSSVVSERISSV
Assay: Antagonist activity at human 5HT2C receptor expressed in human SH-SY5Y cells by FLIPR assay
Type: functional, cell-based
Settings: not given

SMILES	Ki [nM]
O=C(O)CCNC1CC[C@@]2(Cc3ccccc3Cc3ccccc32)C1 (stereo not given in full)	> 2000
O=C(O)C1=CCCN(C2CC[C@]3(Cc4ccccc4Cc4ccccc43)C2)C1 (single isomer, unassigned; stereoisomer 1)	158
O=C(O)C1=CCCN(C2CC[C@]3(Cc4ccccc4Cc4ccccc43)C2)C1 (stereo in doubt; 48)	> 2000

Results, then the compound that gave them:

Ki [nM]	SMILES
200	O=C(O)C1CN(C2CC[C@]3(Cc4ccccc4Cc4ccccc43)C2)CCN1 (stereo not given in full)
100	O=C(O)CCNC1CC[C@]2(Cc3ccccc3Cc3ccccc32)C1 (stereo not given in full)
15.8	O=C(O)C1CCN(C2CC[C@]3(Cc4ccccc4Cc4ccccc43)C2)C1 (stereo not given in full)
20	CC1(C(=O)O)CCN(C2CC[C@]3(Cc4ccccc4Cc4ccccc43)C2)C1 (stereo not given in full)
200	CN1CCC(=C2c3ccccc3CC(=O)c3sccc32)CC1 [KETOTIFEN]

Biological target: Voltage-gated inwardly rectifying potassium channel KCNH2 (Homo sapiens, UniProt Q12809)
Sequence (Q12809 whole entry): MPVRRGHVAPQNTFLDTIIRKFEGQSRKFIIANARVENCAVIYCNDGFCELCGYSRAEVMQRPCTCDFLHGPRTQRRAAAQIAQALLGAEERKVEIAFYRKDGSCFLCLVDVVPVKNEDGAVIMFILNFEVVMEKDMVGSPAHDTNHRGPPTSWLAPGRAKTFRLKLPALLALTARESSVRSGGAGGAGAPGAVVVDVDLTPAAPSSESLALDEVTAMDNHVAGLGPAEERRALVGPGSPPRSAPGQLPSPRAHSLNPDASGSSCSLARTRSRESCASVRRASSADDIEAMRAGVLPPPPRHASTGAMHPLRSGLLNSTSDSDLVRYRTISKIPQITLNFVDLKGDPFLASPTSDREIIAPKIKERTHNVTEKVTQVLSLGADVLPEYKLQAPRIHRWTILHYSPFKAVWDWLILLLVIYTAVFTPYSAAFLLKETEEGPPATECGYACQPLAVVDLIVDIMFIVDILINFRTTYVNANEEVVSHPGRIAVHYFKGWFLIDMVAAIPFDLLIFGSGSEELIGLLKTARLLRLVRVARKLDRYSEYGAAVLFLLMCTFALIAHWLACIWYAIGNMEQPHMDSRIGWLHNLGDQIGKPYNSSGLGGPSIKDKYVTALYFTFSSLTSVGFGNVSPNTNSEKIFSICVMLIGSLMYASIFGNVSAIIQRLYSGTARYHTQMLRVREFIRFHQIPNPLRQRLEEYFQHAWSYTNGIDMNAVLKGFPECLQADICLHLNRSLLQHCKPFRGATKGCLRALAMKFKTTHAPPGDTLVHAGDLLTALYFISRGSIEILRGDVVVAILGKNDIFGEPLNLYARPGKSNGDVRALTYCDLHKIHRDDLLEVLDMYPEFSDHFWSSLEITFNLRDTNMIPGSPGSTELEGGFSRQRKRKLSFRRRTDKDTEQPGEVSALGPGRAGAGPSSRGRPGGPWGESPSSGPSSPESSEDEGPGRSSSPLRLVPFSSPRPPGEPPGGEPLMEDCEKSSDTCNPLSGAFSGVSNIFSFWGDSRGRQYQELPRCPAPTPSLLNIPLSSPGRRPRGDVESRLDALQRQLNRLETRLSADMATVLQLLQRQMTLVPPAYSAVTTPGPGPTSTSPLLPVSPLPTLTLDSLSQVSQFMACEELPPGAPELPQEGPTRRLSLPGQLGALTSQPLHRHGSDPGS
Assay: Displacement of [3H]dofetilide from human ERG by scintillation proximity assay
Settings: not given

SMILES	IC50 [nM]
O=C(O)CCNC1CC[C@]2(Cc3ccccc3Cc3ccccc32)C1 (stereo not given in full)	63100
O=C(O)CCNC1CC[C@@]2(Cc3ccccc3Cc3ccccc32)C1 (stereo not given in full)	> 63100

Biological target: Histamine H1 receptor (Rattus norvegicus, UniProt P31390)
Sequence (P31390 whole entry): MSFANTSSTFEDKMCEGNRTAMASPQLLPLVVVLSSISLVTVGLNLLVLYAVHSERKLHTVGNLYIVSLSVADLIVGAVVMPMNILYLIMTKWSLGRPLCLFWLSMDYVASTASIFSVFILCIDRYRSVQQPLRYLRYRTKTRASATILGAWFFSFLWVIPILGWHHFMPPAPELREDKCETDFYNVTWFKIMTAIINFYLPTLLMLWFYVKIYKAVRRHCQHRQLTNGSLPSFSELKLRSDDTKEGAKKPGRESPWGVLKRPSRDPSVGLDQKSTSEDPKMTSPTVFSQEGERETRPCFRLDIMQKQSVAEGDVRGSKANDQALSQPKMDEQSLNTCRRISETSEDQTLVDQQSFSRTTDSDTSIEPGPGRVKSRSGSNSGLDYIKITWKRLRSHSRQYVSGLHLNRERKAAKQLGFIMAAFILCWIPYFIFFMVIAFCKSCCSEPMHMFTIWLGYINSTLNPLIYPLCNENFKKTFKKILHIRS
Assay: Displacement of [3H]pyrilamine from histamine H1 receptor in Sprague-Dawley rat cortical membrane by liquid scintillation counting
Settings: not given
How it was run: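 Cerebral cortex membranes from male Sprague-Dawley rats (200-250 g), 150 μg/well. Incubated with 0.6 nM [3H]pyrilamine in 50 mM HEPES, pH 7.4, for 2 h at room temperature. Filtered on PEI-soaked GF/B and counted by scintillation. Nonspecific binding with 10 μM cetirizine. Ki by Cheng-Prusoff; mean of two experiments in duplicate.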

SMILES	Ki [nM]
O=C(O)C1=CCCN(C2CC[C@]3(Cc4ccccc4Cc4ccccc43)C2)C1 (single isomer, unassigned; stereoisomer 1)	8.71

Biological target: 5-hydroxytryptamine receptor 2A (Rattus norvegicus, UniProt P14842)
Sequence (P14842 whole entry): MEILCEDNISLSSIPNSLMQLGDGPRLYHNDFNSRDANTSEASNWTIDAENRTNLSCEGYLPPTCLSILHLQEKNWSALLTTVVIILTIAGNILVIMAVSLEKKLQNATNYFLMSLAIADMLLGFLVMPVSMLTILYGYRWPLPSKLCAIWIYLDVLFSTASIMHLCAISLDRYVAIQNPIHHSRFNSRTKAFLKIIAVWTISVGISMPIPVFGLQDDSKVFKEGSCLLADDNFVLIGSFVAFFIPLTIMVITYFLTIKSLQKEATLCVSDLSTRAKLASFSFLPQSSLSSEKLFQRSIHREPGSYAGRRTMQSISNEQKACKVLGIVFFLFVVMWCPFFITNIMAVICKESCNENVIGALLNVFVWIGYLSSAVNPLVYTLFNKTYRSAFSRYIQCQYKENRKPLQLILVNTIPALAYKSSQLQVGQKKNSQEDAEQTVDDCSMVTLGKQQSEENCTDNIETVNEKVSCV
Assay: Displacement of [3H]ketanserin from 5HT2A receptor in Sprague-Dawley rat cortical membrane by liquid scintillation counting
Settings: not given
How it was run: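 Cerebral cortex membranes from male Sprague-Dawley rats (200-250 g), 50 μg/well. Incubated with 1 nM [3H]ketanserin in 50 mM Tris-HCl, 10 mM MgCl2, pH 7.4, for 1 h at 37 °C with shaking. Filtered on PEI-soaked GF/B and counted by scintillation. Nonspecific binding with 10 μM mianserin. Ki by Cheng-Prusoff; mean of two experiments in duplicate.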

SMILES	Ki [nM]
O=C(O)C1=CCCN(C2CC[C@]3(Cc4ccccc4Cc4ccccc43)C2)C1 (single isomer, unassigned; stereoisomer 1)	117

Biological target: T2, Cytochrome P450 1A2 (Homo sapiens, UniProt P05177)
T2 sequence (P05177 whole entry): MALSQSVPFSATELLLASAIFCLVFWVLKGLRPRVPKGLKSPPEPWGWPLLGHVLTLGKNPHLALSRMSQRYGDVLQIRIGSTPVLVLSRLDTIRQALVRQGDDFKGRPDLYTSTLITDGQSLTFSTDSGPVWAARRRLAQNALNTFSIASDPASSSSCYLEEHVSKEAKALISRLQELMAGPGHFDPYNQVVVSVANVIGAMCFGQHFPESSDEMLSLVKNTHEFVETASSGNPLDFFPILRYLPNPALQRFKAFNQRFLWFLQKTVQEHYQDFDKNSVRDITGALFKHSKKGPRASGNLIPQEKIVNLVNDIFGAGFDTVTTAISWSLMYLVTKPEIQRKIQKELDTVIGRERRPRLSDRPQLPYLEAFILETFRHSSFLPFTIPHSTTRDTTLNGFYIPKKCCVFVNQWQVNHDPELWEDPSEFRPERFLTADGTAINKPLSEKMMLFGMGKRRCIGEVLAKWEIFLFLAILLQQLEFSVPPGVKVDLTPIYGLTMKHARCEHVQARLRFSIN
Assay: Inhibition of human CYP1A2 transfected in bactosome expression system by spectrofluorimetry
Type: ADME
Settings: not given
How it was run: (§1)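 Recombinant human CYP Bactosomes (0.1 mg/mL) in 50 mM phosphate buffer, pH 7.4. Compound at 0.1-10 μM was preincubated with fluorogenic substrate for 10 min at 37 °C, and the reaction was started with an NADPH regenerating system. Metabolite fluorescence was followed for 10 min. Substrates: 1A2 ethoxyresorufin 0.5 μM; 2C9 FCA 50 μM; 2C19 BMC 10 μM; 2D6 MMC 10 μM; 3A4 DEF 1 μM or 7-BQ 25 μM. Run in triplicate.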

SMILES	IC50 [nM]
O=C(O)C1=CCCN(C2CC[C@]3(Cc4ccccc4Cc4ccccc43)C2)C1 (single isomer, unassigned; stereoisomer 1)	> 10000

Biological target: Cytochrome P450 2C9 (Homo sapiens, UniProt P11712)
Assay: Inhibition of human CYP2C9 transfected in bactosome expression system by spectrofluorimetry
Type: ADME
Settings: not given
How it was run: as §1

SMILES	IC50 [nM]
O=C(O)C1=CCCN(C2CC[C@]3(Cc4ccccc4Cc4ccccc43)C2)C1 (single isomer, unassigned; stereoisomer 1)	> 10000

Biological target: Cytochrome P450 2C19 (Homo sapiens, UniProt P33261)
Assay: Inhibition of human CYP2C19 transfected in bactosome expression system by spectrofluorimetry
Type: ADME
Settings: not given
How it was run: as §1

SMILES	IC50 [nM]
O=C(O)C1=CCCN(C2CC[C@]3(Cc4ccccc4Cc4ccccc43)C2)C1 (single isomer, unassigned; stereoisomer 1)	> 10000

Biological target: Cytochrome P450 2D6 (Homo sapiens, UniProt P10635)
Sequence (P10635 whole entry): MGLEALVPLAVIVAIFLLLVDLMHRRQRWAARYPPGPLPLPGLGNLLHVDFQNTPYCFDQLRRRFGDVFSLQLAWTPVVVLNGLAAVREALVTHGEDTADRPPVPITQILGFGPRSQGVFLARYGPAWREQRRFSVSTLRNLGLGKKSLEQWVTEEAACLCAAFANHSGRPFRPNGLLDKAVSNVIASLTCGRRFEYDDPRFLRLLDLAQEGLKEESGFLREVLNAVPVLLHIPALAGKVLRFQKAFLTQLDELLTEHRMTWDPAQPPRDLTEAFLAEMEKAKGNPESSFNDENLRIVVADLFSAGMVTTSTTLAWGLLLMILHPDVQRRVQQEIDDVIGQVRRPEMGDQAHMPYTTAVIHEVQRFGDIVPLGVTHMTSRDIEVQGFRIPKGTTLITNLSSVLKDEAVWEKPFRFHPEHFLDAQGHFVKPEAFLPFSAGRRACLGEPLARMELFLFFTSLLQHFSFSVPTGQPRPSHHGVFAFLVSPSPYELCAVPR
Assay: Inhibition of human CYP2D6 transfected in bactosome expression system by spectrofluorimetry
Type: ADME
Settings: not given
How it was run: as §1

SMILES	IC50 [nM]
O=C(O)C1=CCCN(C2CC[C@]3(Cc4ccccc4Cc4ccccc43)C2)C1 (single isomer, unassigned; stereoisomer 1)	> 10000

Biological target: Cytochrome P450 3A4 (Homo sapiens, UniProt P08684)
Sequence (P08684 whole entry): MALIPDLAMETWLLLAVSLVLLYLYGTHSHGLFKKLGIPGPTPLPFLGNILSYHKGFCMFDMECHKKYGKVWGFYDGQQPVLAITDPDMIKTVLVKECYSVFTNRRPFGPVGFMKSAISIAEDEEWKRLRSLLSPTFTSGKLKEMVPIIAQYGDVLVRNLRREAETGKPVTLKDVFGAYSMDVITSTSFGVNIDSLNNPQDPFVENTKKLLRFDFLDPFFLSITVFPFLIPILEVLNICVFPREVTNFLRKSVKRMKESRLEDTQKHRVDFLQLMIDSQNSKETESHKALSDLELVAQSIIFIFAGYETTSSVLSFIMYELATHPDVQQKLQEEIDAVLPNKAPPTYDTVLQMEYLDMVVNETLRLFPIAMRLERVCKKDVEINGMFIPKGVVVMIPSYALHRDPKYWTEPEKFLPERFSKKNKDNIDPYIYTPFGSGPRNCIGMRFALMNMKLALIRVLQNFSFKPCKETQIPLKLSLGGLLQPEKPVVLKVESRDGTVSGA
Assay: Inhibition of human CYP3A4 transfected in bactosome expression system by spectrofluorimetry
Type: ADME
Settings: not given
How it was run: as §1

SMILES	IC50 [nM]
O=C(O)C1=CCCN(C2CC[C@]3(Cc4ccccc4Cc4ccccc43)C2)C1 (single isomer, unassigned; stereoisomer 1)	> 10000

Tested on: not listed separately
Assay: Fraction unbound in rat brain
Type: ADME, tissue-based
Settings: not given

SMILES	fraction unbound
O=C(O)C1=CCCN(C2CC[C@]3(Cc4ccccc4Cc4ccccc43)C2)C1 (single isomer, unassigned; stereoisomer 1)	0.03

Tested on: not listed separately
Assay: Fraction unbound in rat blood
Type: ADME, tissue-based
Settings: not given

SMILES	fraction unbound
O=C(O)C1=CCCN(C2CC[C@]3(Cc4ccccc4Cc4ccccc43)C2)C1 (single isomer, unassigned; stereoisomer 1)	0.024

Tested on: not listed separately
Assay: Blood clearance in Sprague-Dawley rat at 1 mg/kg, iv and 3 mg/kg, po
Type: ADME, organism-based
Settings: whole blood
How it was run: (§2)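 Male Sprague-Dawley rats, cassette dosing. Compounds were given as an iv bolus and as an oral suspension. Blood samples were taken at intervals up to 24 h, processed by protein precipitation and analysed by HPLC-MS/MS.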

SMILES	clearance [mL/min/kg]
O=C(O)C1=CCCN(C2CC[C@]3(Cc4ccccc4Cc4ccccc43)C2)C1 (single isomer, unassigned; stereoisomer 1)	2

Tested on: not listed separately
Assay: Volume of distribution at steady state in Sprague-Dawley rat at 1 mg/kg, iv and 3 mg/kg, po
Type: ADME, organism-based
Settings: in vivo, read-out: Vdss
How it was run: as §2

SMILES	Vd [L/kg]
O=C(O)C1=CCCN(C2CC[C@]3(Cc4ccccc4Cc4ccccc43)C2)C1 (single isomer, unassigned; stereoisomer 1)	0.4

Tested on: not listed separately
Assay: Half life in Sprague-Dawley rat at 1 mg/kg, iv and 3 mg/kg, po
Type: ADME, organism-based
Settings: in vivo
How it was run: as §2

SMILES	half-life [h]
O=C(O)C1=CCCN(C2CC[C@]3(Cc4ccccc4Cc4ccccc43)C2)C1 (single isomer, unassigned; stereoisomer 1)	2.4

Tested on: not listed separately
Assay: Oral bioavailability in Sprague-Dawley rat at 3 mg/kg
Type: ADME, organism-based
Settings: in vivo
How it was run: as §2

SMILES	bioavailability [%]
O=C(O)C1=CCCN(C2CC[C@]3(Cc4ccccc4Cc4ccccc43)C2)C1 (single isomer, unassigned; stereoisomer 1)	80

Tested on: not listed separately
Assay: Ratio of drug level in brain to blood in Sprague-Dawley rat at 1 mg/kg, iv and 3 mg/kg, po
Type: ADME, organism-based
Settings: read-out: BBR
How it was run: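 Male Sprague-Dawley rats, cassette dosing, iv bolus or oral suspension. Blood and brain levels were measured by protein precipitation and HPLC-MS/MS. Brain:blood ratio was taken from AUC0-8h after oral dosing, or at 1 h after iv dosing for one compound.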

SMILES	Kp
O=C(O)C1=CCCN(C2CC[C@]3(Cc4ccccc4Cc4ccccc43)C2)C1 (single isomer, unassigned; stereoisomer 1)	0.1
